According to ChEMBL document CHEMBL1126698, “Synthesis and amnesia-reversal activity of a series of 7- and 5-membered 3-acylamino lactams” (1993):

Experiments:
Type in all cases: functional
Mus musculus [1] = experiment: Amnesia-reversal activity in ECS-induced amnesia model of mice at 1 mg/kg i.p.; details: route intraperitoneal
In short: (§1)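 Male CD1 mice (24–28 g), step-through passive avoidance. Amnesia induced by ECS through auricular electrodes (20 mA, 0.6 ms pulses, 0.5 s, 50 Hz) immediately after the acquisition trial. Compound given ip 30 min before acquisition, at doses equimolar to 1 or 10 mg/kg Piracetam. Retention latency capped at 300 s. AA = CI(treated)/CI(sham) × 100, with CI derived from Mann-Whitney U versus amnesic controls.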

Mus musculus [2] = experiment: Amnesia-reversal activity in ECS-induced amnesia model of mice at 10 mg/kg i.p.; details: route intraperitoneal; in short: as §1
Mus musculus [3] = experiment: Amnesia-reversal activity in scopolamine-induced amnesia model of mice at 1 mg/kg i.p.; details: route intraperitoneal
In short: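 Step-through passive avoidance in male CD1 mice (24–28 g). Scopolamine hydrobromide 1.5 mg/kg sc given 15 min before the acquisition trial. Test substance given ip 30 min before acquisition at a dose equimolar to 1 mg/kg Piracetam. Retention latency end point 300 s. AA is the treated-to-sham ratio of confrontation indices (×100), each index computed from Mann-Whitney U against the scopolamine-only group.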

Mus musculus [4] = experiment: Amnesia-reversal activity evaluated in ECS-induced amnesia model of mice at a dose of 10 mg/kg
In short: (§2)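 Male CD1 mice (24–28 g), step-through passive avoidance, retention end point 300 s. ECS via auricular electrodes (20 mA, 0.6 ms pulses, 0.5 s, 50 Hz) immediately after the acquisition trial. Compounds given ip 30 min before acquisition at doses equimolar to 1, 10 (and 100 for references) mg/kg Piracetam. Retention latency vs control by Mann-Whitney U. AA = CI treated/CI sham ×100.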

Mus musculus [5] = experiment: Amnesia-reversal activity evaluated in ECS-induced amnesia model of mice at a dose of 1 mg/kg; in short: as §2
Mus musculus [6] = experiment: Amnesia-reversal activity evaluated in scopolamine-induced amnesia model of mice at a dose of 1 mg/kg
In short: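 Male CD1 mice (24–28 g), step-through passive avoidance, retention end point 300 s. Scopolamine hydrobromide 1.5 mg/kg sc 15 min before acquisition. Compounds given ip 30 min before acquisition at a dose equimolar to 1 mg/kg Piracetam. Retention latency vs control by Mann-Whitney U. AA = CI treated/CI sham ×100.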

Mus musculus [7] = experiment: Amnesia-reversal activity (AA) evaluated in ECS-induced amnesia model of mice at a dose of 100 mg/kg; in short: as §2

Row | SMILES | AA (Mus musculus [1]) | AA (Mus musculus [2]) | AA (Mus musculus [3]) | AA (Mus musculus [4]) | AA (Mus musculus [5]) | AA (Mus musculus [6]) | AA (Mus musculus [7])
1 | O=C(CN1CCCC1=O)NC1CCCCNC1=O (stereo not drawn) | 10 | 0 | 21 |  |  |  | 
2 | COC(=O)CN1CCCC[C@H](NC(=O)CCCc2ccccc2)C1=O |  |  |  | 0 | 0 | 0 | 
3 | O=C(CCCc1ccccc1)N[C@H]1CCCCN(CCO)C1=O | 7 | 20 | 12 |  |  |  | 
4 | NC(=O)CN1CCCC[C@H](NC=O)C1=O | 55 | 9 | 0 |  |  |  | 
5 | O=CCN1CCCC[C@H](NC(=O)CCCc2ccccc2)C1=O |  |  |  | 25 | 0 | 26 | 
6 | O=C(N[C@@H]1CCCCNC1=O)c1cccc(C(F)(F)F)c1 | 21 | 0 | 15 |  |  |  | 
7 | N[C@H]1CCNC1=O |  |  |  | 0 | 24 | 0 | 
8 | N[C@H]1CCCCNC1=O |  |  |  | 26 | 37 | 47 | 
9 | O=C(NC1CCCCNC1=O)c1cccc(C(F)(F)F)c1 (stereo not drawn) | 18 | 17 | 65 |  |  |  | 
10 | COc1ccc(C(=O)NC2CCCCNC2=O)cc1 (stereo not drawn) | 37 | 37 | 0 |  |  |  | 
11 | O=C(CCCc1ccccc1)NC1CCCCNC1=O (stereo not drawn) | 0 | 0 | 5 |  |  |  | 
12 | O=C1NCCCCC1NC(=O)[C@@H]1CCCN1C(=O)OCc1ccccc1 (stereo partly drawn) | 0 |  | 27 |  |  |  | 
13 | NC(=O)CN1CCCC[C@H](NC(=O)CCCc2ccccc2)C1=O | 0 | 0 | 0 |  |  |  | 
14 | O=C(NC1CCNC1=O)c1cccc(C(F)(F)F)c1 (stereo not drawn) | 51 | 58 | 0 |  |  |  | 
15 | O=CN[C@H]1CCCCN(CCO)C1=O | 46 | 61 | 7 |  |  |  | 
16 | COC(=O)CN1CCCC[C@H](NC=O)C1=O | 0 | 9 | 0 |  |  |  | 
17 | O=CNC1CCCCNC1=O (stereo not drawn) | 71 | 55 | 49 |  |  |  | 
18 | COc1cc(C(=O)NC2CCCCNC2=O)cc(OC)c1OC (stereo not drawn) | 31 | 42 | 0 |  |  |  | 
19 | O=CNC1CCNC1=O (stereo not drawn) |  |  |  | 9 | 53 | 0 | 
20 | CC(=O)NC1CCCCNC1=O (stereo not drawn) | 7 | 14 | 39 |  |  |  | 
21 | N[C@@H]1CCCCNC1=O |  |  |  | 25 | 0 | 44 | 
22 | COc1ccc(C(=O)N2CCCC2=O)cc1 [ANIRACETAM] | 29 | 0 | 18 |  |  |  | 83
23 | NC(=O)CN1CC(O)CC1=O (stereo not drawn) [OXIRACETAM] | 31 | 8 | 0 |  |  |  | 57
24 | NC(=O)CN1CCCC1=O [PIRACETAM] | 0 | 0 |  |  |  |  | 39
